Reference: ChEMBL document CHEMBL2176883, “Aminopiperidine sulfonamide Cav2.2 channel inhibitors for the treatment of chronic pain” (J Med Chem, 2012)
pIC50: −log10 of the molar value.

Tests used:
[1] = target: T1, Voltage-dependent N-type calcium channel subunit alpha-1B (Homo sapiens, UniProt Q00975); experiment: Inhibition of Cav2.2 expressed HEK293 cells assessed as inhibition of calcium flux at 1 uM by FLIPR assay; assay type: cell-based
Method in brief: (§1)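 Calcium influx was read with a calcium-sensitive dye on FLIPR Tetra in CBK cells expressing α1B-1, α2-δ and β3a with Kir2.3. Cells were preincubated with compound in 30 mM K+, then channels were opened by 1:1 addition of 140 mM K+ solution. Compounds were screened at 1 μM, then titrated over 10 points (0.001–30 μM) in quadruplicate, mean ± SD. Values are averages of n ≥ 3.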
Target sequence in this assay (Q00975 whole entry, looked up): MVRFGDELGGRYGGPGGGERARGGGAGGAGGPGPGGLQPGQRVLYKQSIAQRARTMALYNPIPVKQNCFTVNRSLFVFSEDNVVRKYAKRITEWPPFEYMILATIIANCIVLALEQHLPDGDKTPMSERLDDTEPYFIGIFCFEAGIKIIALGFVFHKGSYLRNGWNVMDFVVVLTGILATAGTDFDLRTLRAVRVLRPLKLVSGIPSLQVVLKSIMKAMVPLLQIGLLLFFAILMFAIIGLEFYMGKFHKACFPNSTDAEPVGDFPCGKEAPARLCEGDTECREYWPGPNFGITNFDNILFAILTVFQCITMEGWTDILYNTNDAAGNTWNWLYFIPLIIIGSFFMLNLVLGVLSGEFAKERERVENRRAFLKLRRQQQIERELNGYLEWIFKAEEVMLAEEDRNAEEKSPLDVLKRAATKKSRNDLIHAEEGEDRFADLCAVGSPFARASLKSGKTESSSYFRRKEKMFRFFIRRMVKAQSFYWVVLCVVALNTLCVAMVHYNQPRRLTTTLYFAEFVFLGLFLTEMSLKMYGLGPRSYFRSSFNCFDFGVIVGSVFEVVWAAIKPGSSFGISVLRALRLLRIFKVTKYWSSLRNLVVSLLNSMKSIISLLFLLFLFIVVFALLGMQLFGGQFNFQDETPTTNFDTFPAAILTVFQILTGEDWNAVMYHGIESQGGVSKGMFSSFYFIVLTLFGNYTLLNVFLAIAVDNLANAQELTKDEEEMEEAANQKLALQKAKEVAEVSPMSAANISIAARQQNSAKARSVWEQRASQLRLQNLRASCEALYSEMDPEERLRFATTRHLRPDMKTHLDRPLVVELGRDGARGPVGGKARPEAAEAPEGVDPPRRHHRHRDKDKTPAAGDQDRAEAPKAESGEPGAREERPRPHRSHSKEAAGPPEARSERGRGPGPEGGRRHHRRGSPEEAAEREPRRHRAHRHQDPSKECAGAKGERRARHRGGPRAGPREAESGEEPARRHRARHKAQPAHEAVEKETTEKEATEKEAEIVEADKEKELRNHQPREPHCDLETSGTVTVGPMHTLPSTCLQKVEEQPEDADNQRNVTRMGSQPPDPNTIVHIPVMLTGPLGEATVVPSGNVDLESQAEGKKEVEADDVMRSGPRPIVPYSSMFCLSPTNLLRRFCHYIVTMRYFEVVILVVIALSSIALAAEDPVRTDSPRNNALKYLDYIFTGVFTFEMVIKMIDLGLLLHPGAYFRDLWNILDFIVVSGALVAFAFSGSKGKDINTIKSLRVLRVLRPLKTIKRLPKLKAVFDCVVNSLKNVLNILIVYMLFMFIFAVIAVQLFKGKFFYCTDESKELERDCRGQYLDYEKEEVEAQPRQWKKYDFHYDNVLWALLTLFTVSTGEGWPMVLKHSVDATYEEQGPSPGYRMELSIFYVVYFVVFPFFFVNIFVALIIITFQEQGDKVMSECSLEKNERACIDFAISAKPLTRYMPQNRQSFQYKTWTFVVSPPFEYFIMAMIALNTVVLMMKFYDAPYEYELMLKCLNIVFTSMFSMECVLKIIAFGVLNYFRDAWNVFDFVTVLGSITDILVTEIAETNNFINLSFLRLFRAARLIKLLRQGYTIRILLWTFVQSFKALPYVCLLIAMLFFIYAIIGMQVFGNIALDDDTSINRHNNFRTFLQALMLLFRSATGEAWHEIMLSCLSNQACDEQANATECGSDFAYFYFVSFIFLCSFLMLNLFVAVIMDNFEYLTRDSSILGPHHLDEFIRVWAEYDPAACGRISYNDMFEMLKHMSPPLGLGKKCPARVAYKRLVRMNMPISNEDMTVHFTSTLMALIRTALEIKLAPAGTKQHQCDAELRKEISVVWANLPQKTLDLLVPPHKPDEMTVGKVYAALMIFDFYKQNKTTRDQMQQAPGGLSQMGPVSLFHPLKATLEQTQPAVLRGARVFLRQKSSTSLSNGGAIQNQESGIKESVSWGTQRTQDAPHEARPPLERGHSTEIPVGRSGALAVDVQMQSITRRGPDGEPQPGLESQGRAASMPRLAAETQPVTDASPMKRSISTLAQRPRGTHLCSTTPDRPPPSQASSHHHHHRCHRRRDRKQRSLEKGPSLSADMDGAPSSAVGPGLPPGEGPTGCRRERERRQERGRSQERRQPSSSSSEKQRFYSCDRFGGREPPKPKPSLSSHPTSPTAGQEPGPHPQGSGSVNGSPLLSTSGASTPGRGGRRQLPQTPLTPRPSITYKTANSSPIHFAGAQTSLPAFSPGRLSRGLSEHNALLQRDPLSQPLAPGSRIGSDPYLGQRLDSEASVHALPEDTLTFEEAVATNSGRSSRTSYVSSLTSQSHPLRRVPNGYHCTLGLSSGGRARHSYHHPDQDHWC

[2] = target: T2, hERG (Homo sapiens, UniProt Q12809); experiment: Displacement of [35S]-MK-0499 from human ERG at 10 uM; conditions: probe [35S]-MK-0499
Method in brief: (§2)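 hERG binding was measured as displacement of 35S-labeled MK-0499 at single test concentrations.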

[3] = target: T1, Voltage-dependent N-type calcium channel subunit alpha-1B; experiment: Inhibition of Cav2.2 expressed HEK293 cells assessed as inhibition of calcium flux by FLIPR assay in presence of 30 mM of potassium; assay type: cell-based; method in brief: as §1
Target sequence in this assay (Q00975 whole entry): as the sequence (Q00975 whole entry, looked up) above

[4] = Oral bioavailability in rat at 3 mg/kg; assay type: ADME, organism-based; conditions: in vivo
Method in brief: (§3)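 Rat pharmacokinetics from iv and po arms: 0.6 mg/kg iv with 1.8 mg/kg po, or 1 mg/kg iv with 3 mg/kg po. AUC was normalized to po dose (μM·h·kg/mg). Clearance (mL/min/kg) and half-life come from the iv arm, and F% is oral bioavailability.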

[5] = system: Rattus norvegicus; experiment: Antinociceptive activity in rat assessed as reversal of complete Freund's adjuvant-induced pain at 3 mg/kg, iv after 3 hrs; assay type: functional
[6] = Plasma clearance in rat at 3 mg/kg, po and 1 mg/kg, iv; assay type: ADME, organism-based; method in brief: as §3
[7] = Half life in rat at 3 mg/kg, po and 1 mg/kg, iv; assay type: ADME, organism-based; conditions: in vivo; method in brief: as §3
[8] = system: Rattus norvegicus; experiment: Antinociceptive activity in rat assessed as reversal of complete Freund's adjuvant-induced pain at 3 mg/kg, iv after 1 hr; assay type: functional
[9] = Metabolic stability in rat liver microsomes assessed as compound remaining at 1 uM after 1 hr; assay type: ADME, Microsome; conditions: read-out: Stability
Method in brief: (§4)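 Compound at 1 μM was incubated with human or rat liver microsomes (1 mg/mL) for 1 h, and the percentage of parent remaining was determined.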

[10] = target: T2, hERG; experiment: Displacement of [35S]-MK-0499 from human ERG at 1 uM; conditions: probe [35S]-MK-0499; method in brief: as §2
[11] = system: Rattus norvegicus; experiment: Dose normalized AUC in rat at 1.8 mg/kg, po and 0.6 mg/kg, iv; assay type: ADME, organism-based; conditions: in vivo; method in brief: as §3
[12] = Metabolic stability in human liver microsomes assessed as compound remaining at 1 uM after 1 hr; assay type: ADME, Microsome; conditions: read-out: Stability; method in brief: as §4
[13] = target: T3, Cav1.2 (Homo sapiens, UniProt Q13936); experiment: Inhibition of Cav1.2 assessed as inhibition of calcium flux at 3 uM by cell based FLIPR assay
Method in brief: (§5)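 Cav1.2 counterscreen using a related calcium-influx FLIPR assay, run as % inhibition at single concentrations or as a titration.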

[14] = target: T3, Cav1.2; experiment: Inhibition of Cav1.2 assessed as inhibition of calcium flux at 1 uM by cell based FLIPR assay; method in brief: as §5
[15] = system: Mus musculus; experiment: Antinociceptive activity in Cav2.2 expressing wild type mouse SNL neuropathic pain model assessed as reversal of mechanical allodynia at 30 mg/kg, po after 2 hrs; assay type: functional
Method in brief: (§6)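 Cav2.2+/+ and Cav2.2−/− mice underwent spinal nerve ligation, then got a single 30 mg/kg oral dose. Mechanical allodynia was scored 2 h postdose.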

[16] = system: Mus musculus; experiment: Antinociceptive activity in Cav2.2 deficient mouse SNL neuropathic pain model assessed as reversal of mechanical allodynia at 30 mg/kg, po after 2 hrs; assay type: functional; method in brief: as §6
[17] = system: Rattus norvegicus; experiment: Analgesic activity in rat SNL neuropathic pain model assessed as reversal of mechanical allodynia at 10 mg/kg, po after 3 hrs; assay type: functional
[18] = system: Rattus norvegicus; experiment: Antinociceptive activity in rat assessed as reversal of complete Freund's adjuvant-induced pain at 30 mg/kg, po after 1 hr; assay type: functional
Method in brief: (§7)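 In the rat CFA inflammatory pain model, compound was given orally at 30 mg/kg and allodynia was read at 1 and 3 h postdose. Average % reversal = (postdose − predose)/(preinjury − predose) for each rat, n = 6. Plasma exposure at 3 h was measured in satellite rats (n = 2).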

[19] = system: Rattus norvegicus; experiment: Antinociceptive activity in rat assessed as reversal of complete Freund's adjuvant-induced pain at 30 mg/kg, po after 3 hrs; assay type: functional; method in brief: as §7
[20] = system: Rattus norvegicus; experiment: Analgesic activity in rat SNL neuropathic pain model assessed as reversal of mechanical allodynia at 10 mg/kg, po after 1 hr; assay type: functional
[21] = Plasma concentration in rat SNL neuropathic pain model at 10 mg/kg, po after 3.5 hrs; assay type: ADME, organism-based; set-up: dose 10 mg/kg, route oral
[22] = system: Rattus norvegicus; experiment: Dose normalized AUC in po dosed rat; assay type: ADME, organism-based; conditions: in vivo; method in brief: as §3
[23] = target: Voltage-dependent L-type calcium channel subunit alpha-1C (Homo sapiens, UniProt Q13936); experiment: Inhibition of Cav1.2 assessed as inhibition of calcium flux by cell based FLIPR assay; method in brief: as §5
[24] = target: T1, Voltage-dependent N-type calcium channel subunit alpha-1B; experiment: Inhibition of Cav2.2 expressed HEK293 cells assessed as inhibition of calcium flux by FLIPR assay in presence of 4 mM of potassium; assay type: cell-based
Method in brief: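 HEK-293-derived CBK cells coexpress α1B-1, α2-δ and β3a with Kir2.3. Compound was incubated in 4 mM K+ bath, holding about −90 mV. Ca2+ influx was read with a Ca-sensitive dye on FLIPR Tetra. Ten-point titrations ran 0.001–30 μM in quadruplicate, averaged ± SD to give IC50.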
Target sequence in this assay (Q00975 whole entry): as the sequence (Q00975 whole entry, looked up) above

[25] = Oral bioavailability in rat; assay type: ADME, organism-based; conditions: in vivo; method in brief: as §3
[26] = Plasma clearance in rat; assay type: ADME, organism-based; method in brief: as §3

T2 sequence (Q12809 whole entry): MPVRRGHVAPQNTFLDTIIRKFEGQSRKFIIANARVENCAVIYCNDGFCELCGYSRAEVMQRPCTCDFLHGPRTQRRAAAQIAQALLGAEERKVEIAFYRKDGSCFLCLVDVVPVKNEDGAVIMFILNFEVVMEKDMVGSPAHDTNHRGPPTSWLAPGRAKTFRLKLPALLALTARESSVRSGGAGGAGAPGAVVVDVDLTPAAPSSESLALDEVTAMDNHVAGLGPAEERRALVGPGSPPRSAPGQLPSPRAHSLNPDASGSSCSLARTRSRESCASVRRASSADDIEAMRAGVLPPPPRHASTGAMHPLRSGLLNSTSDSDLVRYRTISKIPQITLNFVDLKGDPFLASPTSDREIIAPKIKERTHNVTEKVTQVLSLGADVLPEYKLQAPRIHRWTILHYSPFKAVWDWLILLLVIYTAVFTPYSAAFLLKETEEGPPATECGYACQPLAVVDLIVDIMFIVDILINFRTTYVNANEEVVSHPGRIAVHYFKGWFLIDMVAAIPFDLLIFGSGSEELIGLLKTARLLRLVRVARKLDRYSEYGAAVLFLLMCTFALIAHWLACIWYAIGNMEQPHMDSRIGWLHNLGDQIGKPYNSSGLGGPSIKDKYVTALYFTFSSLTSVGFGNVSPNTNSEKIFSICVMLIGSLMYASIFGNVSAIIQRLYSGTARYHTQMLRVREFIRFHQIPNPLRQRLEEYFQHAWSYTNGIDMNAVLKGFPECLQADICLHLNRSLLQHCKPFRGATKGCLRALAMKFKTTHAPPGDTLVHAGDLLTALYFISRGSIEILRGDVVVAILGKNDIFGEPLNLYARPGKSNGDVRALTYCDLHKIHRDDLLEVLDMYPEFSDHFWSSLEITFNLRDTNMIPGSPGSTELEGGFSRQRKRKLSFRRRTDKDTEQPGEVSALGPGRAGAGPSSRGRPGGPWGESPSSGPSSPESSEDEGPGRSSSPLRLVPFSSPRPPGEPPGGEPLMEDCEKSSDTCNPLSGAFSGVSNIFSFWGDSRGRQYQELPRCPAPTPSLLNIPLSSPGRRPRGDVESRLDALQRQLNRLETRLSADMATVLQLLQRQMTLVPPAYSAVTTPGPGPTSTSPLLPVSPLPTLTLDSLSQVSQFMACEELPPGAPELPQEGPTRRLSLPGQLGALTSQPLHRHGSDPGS

**Q.** With O=C(c1ccccc1)N1CCC(N(C2CC2)S(=O)(=O)c2cccc(C(F)(F)F)c2)CC1 as the compound, how does the inhibition [1] read?
**A.** 42%

**Q.** Which inhibition at 10 µM [2] does the source give for O=C(c1ccccc1OC(F)(F)F)N1CCC(N(C2CC2)S(=O)(=O)c2cccc(C(F)(F)F)c2)CC1 here?
**A.** 75%

**Q.** And the pIC50 [3]?
**A.** 6.92

**Q.** What about the bioavailability [4] of the same compound?
**A.** 47%

**Q.** What about the Activity [5] of the same compound?
**A.** 17%

**Q.** And the clearance [6]?
**A.** 65 mL/min/kg

**Q.** And the half-life [7]?
**A.** 1.6 h

**Q.** And the Activity [8]?
**A.** 23%

**Q.** And the remaining at 1 h, 1 µM [9]?
**A.** 21%

**Q.** What about the inhibition at 1 µM [10] of the same compound?
**A.** 21%

**Q.** And the AUC/dose [11]?
**A.** 0.23 µM·kg·h/mg

**Q.** What about the remaining at 1 h, 1 µM [12] of the same compound?
**A.** 1%

**Q.** With NC(=O)c1cccc(C(=O)N2CCC(N(C3CC3)S(=O)(=O)c3cccc(C(F)(F)F)c3)CC2)c1 as the compound, how does the inhibition [1] read?
**A.** 0%

**Q.** For NC(=O)c1ccccc1C(=O)N1CCC(N(C2CC2)S(=O)(=O)c2cccc(C(F)(F)F)c2)CC1, which inhibition at 3 µM [13] is on record?
**A.** 17%

**Q.** What about the inhibition [1] of the same compound?
**A.** 15%

**Q.** And the inhibition at 1 µM [14]?
**A.** 11%

**Q.** For NCC1(CC(=O)O)CCCCC1 [GABAPENTIN], which Activity [15] is on record?
**A.** 71%

**Q.** What about the Activity [16] of the same compound?
**A.** 48%

**Q.** For NS(=O)(=O)c1cccc(C(F)(F)F)c1, which Activity [17] is on record?
**A.** 36%

**Q.** And the Activity [18]?
**A.** 53%

**Q.** And the Activity [19]?
**A.** 44%

**Q.** What about the Activity [20] of the same compound?
**A.** 27%

**Q.** And the concentration at 3.5 h [21]?
**A.** 35.6 µM

**Q.** What does the source list for CN(C)c1cccc(C(=O)N2CCC(N(C3CC3)S(=O)(=O)c3cccc(C(F)(F)F)c3)CC2)c1?
**A.** inhibition at 10 µM [2]: 51%; pIC50 [3]: 6.62; inhibition at 3 µM [13]: 63%; inhibition at 1 µM [10]: 0%; inhibition at 1 µM [14]: 40%

**Q.** What does the source list for NC(=O)c1ccc(C(=O)N2CCC(N(C3CC3)S(=O)(=O)c3cccc(C(F)(F)F)c3)CC2)cc1?
**A.** inhibition at 3 µM [13]: 0%; inhibition [1]: 12%; inhibition at 1 µM [14]: 0%

**Q.** Which inhibition [1] does the source give for CS(=O)(=O)c1ccc(F)cc1C(=O)N1CCC(N(C2CC2)S(=O)(=O)c2ccccc2C(F)(F)F)CC1 here?
**A.** 17%

**Q.** Which inhibition [1] does the source give for CS(=O)(=O)c1ccc(F)cc1C(=O)N1CCC(N(C2CC2)S(=O)(=O)c2ccc(C(F)(F)F)cc2)CC1 here?
**A.** 1%

**Q.** Which AUC/dose [22] does the source give for CCCN(C1CCN(Cc2c(OC)cccc2OC)CC1)S(=O)(=O)c1cccc(C(F)(F)F)c1 here?
**A.** 0.007 µM·kg·h/mg

**Q.** What about the pIC50 [23] of the same compound?
**A.** 5.49

**Q.** And the pIC50 [3]?
**A.** 6.92

**Q.** And the pIC50 [24]?
**A.** 5.32

**Q.** And the bioavailability [25]?
**A.** 4%

**Q.** What about the inhibition at 1 µM [10] of the same compound?
**A.** 91%

**Q.** And the clearance [26]?
**A.** 169 mL/min/kg

**Q.** For CS(=O)(=O)c1ccc(F)cc1C(=O)N1CCC(N(C2CC2)S(=O)(=O)c2ccc(OC(F)(F)F)cc2)CC1, which inhibition [1] is on record?
**A.** 0%
